High-throughput results (PubChem)
This is a sample that favours compounds with a hit; in the whole collection about 3.3% have one here.
Lipid droplet – hepatic lipid droplet formation modulation. inhibition, % at 6.5 µM. AML12 mouse hepatocytes, oleate lipid droplets, BODIPY imaging. 240,000 tested, 0.4% active;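 active = lipid droplet intensity inhibited by at least 50%, with more than 500 cells counted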
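System: AML12 hepatocytes (mouse). Probe or stimulus: oleic acid at 100 µM to induce lipid droplet formation. Times: overnight treatment with compound plus oleate. Detection: Image-based BODIPY and DAPI two-channel analysis. Evaluation: percent inhibition of filter-corrected integrated lipid droplet intensity per well.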
CendR NRP1 mod – modulators of CendR peptide binding to human neuropilin-1; AID 602438; 360,000 tested, 0.85% active; O14786; FAM-RPARPAR peptide binding to NRP-1, fluorescence polarization; inhibition, % at 25 µM;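 active = inhibition or corrected inhibition above about 18%, plus a signal ratio from 0.5 to 1.5, limit read from the data, passing the limit was not always enough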
Target sequence (O14786 whole entry, looked up): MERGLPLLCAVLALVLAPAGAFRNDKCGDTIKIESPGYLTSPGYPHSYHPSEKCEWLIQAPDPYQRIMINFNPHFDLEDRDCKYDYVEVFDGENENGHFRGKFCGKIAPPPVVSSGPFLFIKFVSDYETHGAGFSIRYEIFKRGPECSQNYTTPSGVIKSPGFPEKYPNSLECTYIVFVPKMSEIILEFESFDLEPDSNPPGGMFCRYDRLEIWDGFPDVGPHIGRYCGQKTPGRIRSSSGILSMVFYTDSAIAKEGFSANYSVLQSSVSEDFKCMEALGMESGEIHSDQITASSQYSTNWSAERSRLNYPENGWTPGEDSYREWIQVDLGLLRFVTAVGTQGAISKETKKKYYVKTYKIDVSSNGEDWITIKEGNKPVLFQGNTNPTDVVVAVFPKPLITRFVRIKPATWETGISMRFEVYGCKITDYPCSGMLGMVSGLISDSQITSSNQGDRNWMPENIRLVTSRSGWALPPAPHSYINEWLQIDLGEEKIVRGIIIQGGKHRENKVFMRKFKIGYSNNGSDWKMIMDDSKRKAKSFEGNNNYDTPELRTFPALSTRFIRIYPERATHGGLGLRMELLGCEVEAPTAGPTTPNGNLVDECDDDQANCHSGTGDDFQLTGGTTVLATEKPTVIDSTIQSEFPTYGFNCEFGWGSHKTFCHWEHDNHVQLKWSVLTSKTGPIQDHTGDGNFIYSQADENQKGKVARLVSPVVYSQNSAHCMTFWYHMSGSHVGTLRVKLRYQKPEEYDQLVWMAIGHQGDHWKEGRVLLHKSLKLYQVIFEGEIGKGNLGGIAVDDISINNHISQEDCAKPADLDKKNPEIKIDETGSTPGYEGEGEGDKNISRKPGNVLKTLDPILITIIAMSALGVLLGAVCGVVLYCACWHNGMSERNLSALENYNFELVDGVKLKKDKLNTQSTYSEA
HGIII-sPLA2 inh – Blocks human group III sPLA2 activity; Q9NZ20; QFRET BODIPY PC-A2 liposome hydrolysis, fluorescence; inhibition, % at 12.2 µM; 370,000 tested, 0.56% active; AID 743126;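 active = inhibition above mean plus 3 SD of compounds lying within the high and low control bounds, cut at about 19% in these data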;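 note: 0% = median of test compound wells and 100% = no enzyme DMSO wells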
HTR2A ag – activates the mouse 5-HT2A serotonin receptor. 360,000 tested, 0.66% active. CHO-K1 mHTR2A beta-arrestin complementation, luminescence; percent of 30 µM serotonin response. activation, % at 7.6 µM. P35363;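 active = activation above a run cutoff, the mean activation of all tested compounds plus 3 SD, cut at about 14% in these data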;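 note: 0% = plate median of compound wells and 100% = 30 µM serotonin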
PfM18AAP inh – PfM18AAP enzyme inhibition; inhibition, % at 7.35 µM; 290,000 tested, 1.2% active; AID 1822; recombinant PfM18AAP, H-Glu-NHMec fluorogenic cleavage;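 active = inhibition above the campaign mean inhibition over all tested compounds plus 3 SD, cut at about 28% in these data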;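 note: 0% = plate median of test compound wells and 100% = 2 mM ZnCl2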
Arrestin-AP2 inh – blocks beta-arrestin peptide binding to AP2 adaptin. FITC-arrestin peptide / GST-AP2 beads, flow cytometry; AP2 beta2 appendage carries R879A mutation. inhibition, % at 10 µM. 340,000 tested, 0.31% active. AID 504490;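 active = inhibition above a set limit, near 3 SD of compounds lacking own fluorescence, cut at about 54% in these data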;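 note: plate controls were DMSO wells for no effect and 5 µM unlabelled arrestin peptide for full effect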
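System: GST-AP2 R879A bound to glutathione beads, E. coli-expressed. Also added: 50 nM FITC-arrestin peptide. Schedule: compound with beads 12 min RT, then probe 1 h RT. Signal: bead flow cytometry, FITC channel. Read-out basis: percent response.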
An asterisk follows results filed as active.

Results for Cc1ccc(/C=C2\SC(=S)N(c3cccnc3)C2=O)o1 ?
Lipid droplet: -3; CendR NRP1 mod: -30; HGIII-sPLA2 inh: 2; HTR2A ag: 1; PfM18AAP inh: 31*; Arrestin-AP2 inh: 44

Results for CN(Cc1ccc(F)cc1)C(=O)c1cccc(OC2CCN(C3CCCC3)CC2)c1 ?
Lipid droplet: -2; CendR NRP1 mod: 26*; HGIII-sPLA2 inh: -6; HTR2A ag: -3; PfM18AAP inh: -2; Arrestin-AP2 inh: -12

How did COc1cccc(/C=C2\CC3(OC(=O)c4ccccc4)CCCN2C3)c1 (stereo not drawn) do in these assays?
HGIII-sPLA2 inh: -5

Results for COc1cccc(N2CCN(c3ncnc4c3[nH]c3ccc(F)cc34)CC2C)c1 (stereo not drawn) ?
CendR NRP1 mod: -2; HGIII-sPLA2 inh: -14; HTR2A ag: 32*; PfM18AAP inh: 4; Arrestin-AP2 inh: 3

Results for C(=N\Nc1nc2ccccc2[nH]1)/c1ccc2c(c1)OCO2 ?
Lipid droplet: 10; CendR NRP1 mod: -4; HGIII-sPLA2 inh: 3; HTR2A ag: -8; PfM18AAP inh: 29*; Arrestin-AP2 inh: -45

What do the screens show for `CN1C(=O)C[C@@](C#N)(C(=O)NCCc2ccccc2)[C@H]1c1ccccc1`?
HGIII-sPLA2 inh: -4

Results for Cc1ccc(-c2cc(C(=O)N/N=C/c3cccnc3)c3ccccc3n2)cc1C ?
CendR NRP1 mod: 26*; HGIII-sPLA2 inh: 2; HTR2A ag: -1; Arrestin-AP2 inh: 9

Results for CCCC(=O)NC(c1cccc([N+](=O)[O-])c1)c1ccc2cccnc2c1O (stereo not drawn) ?
CendR NRP1 mod: -13; HGIII-sPLA2 inh: 22*; HTR2A ag: -2

What do the screens show for `COc1ccccc1NC(=O)OC1CC2CC1[C@H]1CCCCN1[C@H]2Cc1ccccc1` (stereo partly drawn)?
HGIII-sPLA2 inh: 5

How did CN(C)c1ccc(N2[C@@H](CC(=O)O)c3cc(C(F)(F)F)ccc3S2(=O)=O)cc1 do in these assays?
CendR NRP1 mod: 25*; HGIII-sPLA2 inh: 4; HTR2A ag: 11; Arrestin-AP2 inh: 0

How did COc1ccc(CN(C)C[C@@H]2OCc3cnnn3CCCC(=O)N([C@H](C)CO)C[C@H]2C)cc1 do in these assays?
CendR NRP1 mod: 6; HGIII-sPLA2 inh: 10; HTR2A ag: -6

How did O=C(c1ccc(S(=O)(=O)N2CCCC2)cc1)N1CCCCC1 do in these assays?
CendR NRP1 mod: -4; HGIII-sPLA2 inh: -1; HTR2A ag: 4; Arrestin-AP2 inh: -6

What do the screens show for `CC1CCN(C2=C(NS(=O)(=O)c3ccc(Cl)cc3)C(=O)c3ccccc3C2=O)CC1`?
Lipid droplet: 70*; CendR NRP1 mod: 8; HGIII-sPLA2 inh: 4; HTR2A ag: 3; PfM18AAP inh: -2; Arrestin-AP2 inh: -6

Results for COc1cccc(-c2ccc(CC[C@H]3O[C@H]4CC[C@H](CO)O[C@H]4C[C@H]3NS(C)(=O)=O)cc2)c1 ?
HGIII-sPLA2 inh: -28

How did c1ccc(CNC2CC3CCC2C3)cc1 (stereo not drawn) do in these assays?
CendR NRP1 mod: 24*; HGIII-sPLA2 inh: 6; HTR2A ag: 0; Arrestin-AP2 inh: 0

How did Cc1[nH]c2ccccc2c1CC(=O)Nc1ccc(Nc2cccnc2)c(-c2ccc(Oc3ccccc3)cc2)c1 do in these assays?
HGIII-sPLA2 inh: -4

How did OCC1OC(C(N=Nc2ccccc2)=NNc2ccccc2)C(O)C1O (stereo not drawn) do in these assays?
HGIII-sPLA2 inh: 20*

How did CCCn1c(SCC(=O)Nc2ccc(S(=O)(=O)N(C)C)cc2)n[nH]c1=O do in these assays?
Lipid droplet: 1; CendR NRP1 mod: 2; HGIII-sPLA2 inh: -4; HTR2A ag: 1; PfM18AAP inh: -6; Arrestin-AP2 inh: -10

What do the screens show for `O=C(N[C@H](C(=O)N1CCC[C@H]1C(=O)NCCc1ccccc1Cl)C1CCCCC1)c1ccc(Cl)c(Cl)c1`?
HGIII-sPLA2 inh: 4

How did Cc1ccc2cc3cc(C(=O)NCCCN4CCCC4=O)oc3nc2c1 do in these assays?
Lipid droplet: 6; CendR NRP1 mod: 0; HGIII-sPLA2 inh: -3; HTR2A ag: -1; PfM18AAP inh: -3; Arrestin-AP2 inh: -12

How did Cc1ccc(NC(=O)C2CSC3(C)CCC(=O)N23)cc1S(=O)(=O)N1CCOCC1 (stereo not drawn) do in these assays?
CendR NRP1 mod: -1; HGIII-sPLA2 inh: -16; HTR2A ag: -5; Arrestin-AP2 inh: 24

How did CC(=O)Nc1ccccc1OCC(=O)N(Cc1ccccc1)C(C)C do in these assays?
Lipid droplet: -32; CendR NRP1 mod: 38*; HGIII-sPLA2 inh: 2; HTR2A ag: 7; PfM18AAP inh: -1; Arrestin-AP2 inh: 7

How did COc1ccc([N+](=O)[O-])cc1NC(=O)CCNC(=O)Cn1ccc2ccccc2c1=O do in these assays?
Lipid droplet: 5; CendR NRP1 mod: 30*; HGIII-sPLA2 inh: 2; HTR2A ag: 2; PfM18AAP inh: -5; Arrestin-AP2 inh: 4

How did COc1ccccc1NC(=O)N(Cc1ccco1)Cc1cc2cccc(C)c2[nH]c1=O do in these assays?
Lipid droplet: -29; CendR NRP1 mod: 26*; HGIII-sPLA2 inh: -4; HTR2A ag: 4; PfM18AAP inh: 7; Arrestin-AP2 inh: 1

What do the screens show for `O=C(COC(=O)c1ccc2ncsc2c1)NC(=O)c1ccccc1`?
Lipid droplet: -9; CendR NRP1 mod: -8; HGIII-sPLA2 inh: 2; HTR2A ag: 4; PfM18AAP inh: 31*; Arrestin-AP2 inh: 2

How did S=C(NCc1ccncc1)Nc1ccc(Br)cc1Cl do in these assays?
Lipid droplet: 12; CendR NRP1 mod: 3; HGIII-sPLA2 inh: 1; HTR2A ag: -8; PfM18AAP inh: 7; Arrestin-AP2 inh: 13

Results for O=c1cc(-c2ccccc2F)oc2ccccc12 ?
Lipid droplet: 10; CendR NRP1 mod: -1; HGIII-sPLA2 inh: 1; HTR2A ag: -2; PfM18AAP inh: -6; Arrestin-AP2 inh: -6

How did C[C@@H]1CN(c2ccc(N3CCN(C(=O)OC(C)(C)C)C[C@@H]3C)cc2C#N)CCN1Cc1ccccc1 do in these assays?
HGIII-sPLA2 inh: 1

What do the screens show for `Cc1ccccc1S(=O)(=O)N1CCCc2nc(-c3ccccc3)ccc21`?
HGIII-sPLA2 inh: -8

Results for CC(=O)O[C@H]1C=C[C@@H](C#Cc2ccc(C(C)(C)C)cc2)O[C@@H]1COC(=O)Nc1ccccc1 ?
HGIII-sPLA2 inh: -15
